From PubChem BioAssay
Most compounds without a hit are left out; they make up all but 3.1% or so of the library.
Cneo AK release: Cryptococcus neoformans lysis via adenylate kinase release | C. neoformans lysis, adenylate kinase release luminescence, 4 h; normalised: neutral wells 0, clomiphene wells 100 | lysis activity, % at 15 µM | 360,000 compounds, 0.2% hits | AID 651654;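 active = mean lysis activity across replicates of at least 80%, whatever share of replicates individually reach that level; inactive = mean lysis activity below 80%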
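read-out = cell lysis signal | test system = log-phase Cryptococcus neoformans yeast cells | input = cells at 5 × 10^6 per mL | medium = fresh YPD growth medium | signal = luminescent adenylate kinase detection reagent | timing = 4 h at 37 °C static, read 1 h later | dosing = single dose | controls = Clomiphene as positive lysis control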
Env fusion inh: HIV envelope-mediated fusion inhibition | HeLa-JRFL Env/CEM21 cell fusion, luciferase | inhibition, % at 12.3 µM | 360,000 compounds, 1.1% hits;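 active = mean replicate inhibition score of at least 50 and every replicate individually at or above 50; inconclusive = only one of the two criteria met; inactive = mean below 50 and not all replicates reaching 50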;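 also: 0% = plate neutral controls and 100% = maraviroc near 300 nM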
F508del corr: CFTR F508del correction in bronchial cells. activity (quench increase), % at 7.58 µM. AID 720511. CFBE cells, YFP halide quenching; stimulated with forskolin plus potentiator P3; % fluorescence drop versus neutral controls. 350,000 compounds, 0.36% hits;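 active = mean added fluorescence quench of at least 8% versus neutral control, with both replicates also reaching 8%; inconclusive = only one of the mean or replicate conditions met; inactive = mean below 8% and not both replicates reaching 8%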;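 also: cells transiently co-express mutant CFTR-F508del with the halide-sensitive YFP; corrector assay measuring rescue of mutant channel to the surface after 24 h compound exposure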
Ecoli rRNA inh: inhibitors of bacterial rRNA selective over humanized ribosomes; GFP signal change (wild-type ribosome), % (no concentration beside the values); E. coli WT GFP vs humanized-ribosome RFP mutants, fluorescence, 24 h; stronger effect = lower value; DMSO median 0, no signal -100; 350,000 compounds, 1.6% hits;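 active = significant combined selectivity score with lowered wild-type GFP, culture density cut under 30%, mutant RFP and density less affected; inactive = any of these conditions unmet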
GSIS activator: primary screen for activators of insulin secretion dependent on glucose, INS-1E cells, GLuc reporter luminescence; INS-1E GLuc reporter insulin secretion, 2-3 h; activation, % at 16.6 µM; 370,000 compounds, 0.61% hits;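 active = lowest replicate activation of at least 40%, so every replicate reaches that level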;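 also: 0% = median of neutral control wells and 100% = median of IBMX positive control wells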
miR-122 sensor: inhibitors of miR-122 in Huh7 cells; Huh7 miR-122 Renilla luciferase sensor, 48 h; neutral wells = 0, positive control = 100; activation (reporter increase), % at 12.5 µM; 340,000 compounds, 0.3% hits; AID 602342;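 active = mean replicate activation score at least 90 and every replicate individually at or above 90; inconclusive = only one of the two criteria met; inactive = neither criterion met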;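 also: higher luciferase means less miR-122 activity so hits act as miR-122 inhibitors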
Active calls of the source: *; i = inactive; ? = inconclusive; . = not tested or not shown; [ ] = another dose, or the depositor's remark.

SMILES	Cneo AK release	Env fusion inh	F508del corr	Ecoli rRNA inh	GSIS activator	miR-122 sensor
CN1C(=O)c2cc(NC(=O)NC3CCCC3)ccc2OC[C@H]2O[C@@H](CC(=O)NC3CCC3)CC[C@H]21	-1	25[16.7 µM]	1	1	-6	4[16.7 µM]
Cc1cccc(NC(=S)N=Nc2c(O)n(C)c3ccc(S(=O)(=O)N4CCOCC4)cc23)c1	-2	58*	3	11	8	-2
CC(=NNc1nc2ccccc2o1)c1ncccn1	.	-199	-12	-52	-7	39
O=C(/C=C/c1ccccc1Cl)NCCc1ccccc1	-1	.	0	-26*	-43	8
O=C(C1CCOCC1)N1CC(=O)N2[C@H](C1)[C@@H](c1ccc(/C=C/c3ccccc3)cc1)[C@@H]2CO	.	.	0	-3	4	.
CCC1=NN(C(=O)C(=O)Nc2ccc(OC)cc2)C(O)(C(F)(F)F)C1 (centres undefined)	4	.	-1	-23*	-23	-2
CCC(=O)N1C[C@H](C)[C@@H](OC)CN(C)C(=O)c2ccc(NC(=O)C3CCOCC3)cc2OC[C@H]1C	43	-3[16.7 µM]	1	-1	-1	-5[16.7 µM]
Cc1ccc(-n2ncc3c(NCc4cccnc4)ncnc32)c(C)c1	.	58*	.	.	-23	.
COc1ccc(C(=O)c2cc(OC)c(OC)c(OC)c2)cc1OC	.	-19	13*	3	.	49
CN(C)C(=O)c1ccc(-c2ccc(C3[C@H]4CNC[C@@H]3N4Cc3ccccn3)cc2)cc1 (some centres undefined)	.	.	-1	8	-2	.
C=C1[C@@H](O)[C@H](CC(C)C)N(Cc2ccccc2Br)S1(=O)=O	0	-7	-6	-17	45*	-2
CCOc1ccccc1OCCCC(=O)N1CCN(S(=O)(=O)c2cc(F)ccc2F)CC1	4	8	3	-20*	-14	4
CC(C)CNC(=O)N1c2ccccc2Sc2ccccc21	.	11	-1	-15	.	.
Cc1c(Cl)cccc1NC(=S)N(Cc1cccs1)C1CCCC1	.	21	3	-22*	-23	.
C[C@H](O)C#Cc1ccc2c(c1)O[C@@H](CN(C)C(=O)c1ccncc1)[C@H](C)CN([C@H](C)CO)S2(=O)=O	0	?	0	6	9	-5[16.7 µM]
CC(C)NC(=O)N[C@H]1CC[C@H](CCNC(=O)C2CC2)O[C@H]1CO	6	-21[16.7 µM]	1	1	4	.
CC(C)(C)c1cc(OC(=O)C2CCCC2)ccc1O	-3	6	-10	14	40	-4
O=C(C[n+]1cc(-c2ccccc2)n2c1CCCCC2)c1ccc(Cl)cc1	0	-33	-3	-40*	-4	-1
C=CC[n+]1c(-c2ccc(OC)c(OC)c2)csc1NNC(=O)Nc1ccccc1	1	74*	.	.	-30	-2
CCC(=O)N1CCc2cc(Br)cc(S(=O)(=O)N(C)c3ccc(OC)cc3OC)c21	2	33	3	-30*	-8	17
Cc1ccc(C)c(NC(=S)NCCc2c[nH]c3ccccc23)c1	3	15	0	-17	-25	2
CCN(Cc1ccccc1)C(=S)NC(=O)c1ccccc1Br	1	-19	1	-43	-3	.
COC(=O)c1cn(NC(=O)c2cc([N+](=O)[O-])ccc2F)c(=O)c2ccccc12	.	57*	8.7*	16	39	.
Cc1noc(C)c1NC(=O)Nc1ccc2c(c1)CC(=O)N([C@H](C)CO)C[C@@H](C)[C@H](CN(C)C(=O)Nc1c(C)noc1C)O2	1	8[16.7 µM]	0	6	6	3[16.7 µM]
COc1ccccc1/C=C/C(=O)N1CCC(c2ccccc2)C1 (centres undefined)	.	-69	.	-23*	-3	.
O=C1C2=C(NC(=S)NC2c2ccc(Cl)cc2)NC(c2ccc(Cl)cc2)N1c1ccc(Cl)cc1 (centres undefined)	0	-147	.	.	.	3
C[C@@H]1CN([C@@H](C)CO)C(=O)c2cc(NC(=O)CCC(F)(F)F)ccc2O[C@@H](C)CCCCO[C@@H]1CN(C)C(=O)c1ccncc1	2	-9[16.7 µM]	1	1	-9	-6[16.7 µM]
